The list is not random: actives were taken first. Their share in the collection is about 3.9%.
SR-BI DiI-HDL act = activators of SR-BI mediated HDL lipid uptake. activation, % at 12.5 µM. CHO ldlA[mSR-BI] cells, DiI-HDL uptake fluorescence, 3 h; 100 = double the neutral-control signal. 320,000 compounds, 0.096% hits;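 active = mean replicate activation of at least 60% and every replicate at or above 60%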;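 note: 0% = median plate neutral-control signal and 100% = twice that signal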
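Assay system: LDL receptor-deficient CHO ldlA cells overexpressing murine SR-BI / Medium: BSA-supplemented, HEPES-buffered Ham's F12, pH 7.4 / Probe or stimulus: DiI-labelled HDL at 10 µg/mL final / Timing: compound with DiI-HDL co-incubation, 3 h at 37 °C / Technique: bottom-read cell fluorescence after medium removal, ex 550/em 595 nm / Measure: HDL uptake via cellular fluorescence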
HIF activator = HIF pathway transcriptional activation. activation, % at 7.5 µM (by protocol). 300,000 compounds, 0.32% hits. AID 1910. U2OS HRE-luciferase reporter, luminescence; normalized: DMSO 0%, desferrioxamine 100%;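 active = mean activation of at least 10% of the iron chelator positive control signal, with at least half of replicates also reaching 10%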
AHR activator = activates the human aryl hydrocarbon receptor. P35869. activation, % at 5 µM. AHR-responsive luciferase reporter cells, luminescence. AID 2796. 320,000 compounds, 2.5% hits; in the data active = activation above about 47%;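 note: 0% = vehicle wells and 100% = reference agonist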
ABCB6 inh 2 = human ABCB6 transporter inhibition; Q9NP58; K562-ABCB6 porphyrin accumulation, flow cytometry, 1 h; hits give low values; fluorescence ratio to DMSO, % at 10 µM; 360,000 compounds, 0.19% hits; AID 602162;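 active = fluorescence ratio to DMSO below 75%, the collection mean minus 3 SD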;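 note: signal is porphyrin accumulated inside mitochondria; 100% equals median channel fluorescence of DMSO control wells; lower ratio means ABCB6 inhibition with less porphyrin fluorescence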
Target sequence (Q9NP58 whole entry, looked up): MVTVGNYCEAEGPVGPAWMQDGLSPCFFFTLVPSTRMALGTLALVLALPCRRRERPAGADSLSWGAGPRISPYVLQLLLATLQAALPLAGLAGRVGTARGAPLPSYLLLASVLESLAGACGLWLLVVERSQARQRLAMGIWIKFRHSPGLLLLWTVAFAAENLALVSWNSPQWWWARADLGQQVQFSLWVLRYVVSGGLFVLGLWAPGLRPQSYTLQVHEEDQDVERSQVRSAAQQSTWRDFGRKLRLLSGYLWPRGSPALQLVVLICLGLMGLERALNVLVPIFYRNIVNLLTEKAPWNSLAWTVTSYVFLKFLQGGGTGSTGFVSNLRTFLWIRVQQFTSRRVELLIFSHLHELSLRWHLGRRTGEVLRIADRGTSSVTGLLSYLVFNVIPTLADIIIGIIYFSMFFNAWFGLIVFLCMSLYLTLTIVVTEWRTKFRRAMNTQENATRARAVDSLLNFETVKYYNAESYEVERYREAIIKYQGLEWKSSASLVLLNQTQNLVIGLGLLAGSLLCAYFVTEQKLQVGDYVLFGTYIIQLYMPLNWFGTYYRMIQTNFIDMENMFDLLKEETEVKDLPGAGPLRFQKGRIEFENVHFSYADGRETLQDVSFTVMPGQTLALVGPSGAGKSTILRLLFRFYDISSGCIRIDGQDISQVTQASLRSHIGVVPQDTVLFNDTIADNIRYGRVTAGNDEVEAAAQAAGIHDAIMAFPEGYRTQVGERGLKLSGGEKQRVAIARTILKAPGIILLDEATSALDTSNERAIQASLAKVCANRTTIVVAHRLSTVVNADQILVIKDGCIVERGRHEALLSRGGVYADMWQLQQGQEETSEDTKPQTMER
FXN GAA850 act = increases GAA850 frataxin promoter reporter activity; HEK293 lucGAA850 FXN promoter luciferase reporter, 24 h; percent of 10 µM SAHA response; activation, % at 6 µM; 360,000 compounds, 0.56% hits; AID 540364;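 active = activation above the average of all compounds screened plus 3 SD, cutoff fixed separately per campaign, cut at about 7.5% in these data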;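 note: 0% = DMSO wells and 100% = 10 µM SAHA wells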
SR-BI DiI inh = blocks mouse SR-BI lipid uptake from DiI-HDL | AID 488896 | Q61009 | 320,000 compounds, 0.96% hits | ldlA[mSR-BI] CHO cells, DiI-HDL uptake fluorescence, 3 h | inhibition, % at 12.5 µM;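 active = mean replicate inhibition of at least 70% and a set share of replicates each scoring 70 or more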;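 note: 0% = median of neutral control wells and 100% = median of positive control wells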
The depositor's hits bear a star; x = not tested or not shown.

SMILES	SR-BI DiI-HDL act	HIF activator	AHR activator	ABCB6 inh 2	FXN GAA850 act	SR-BI DiI inh
COc1ccc(CCNC(=S)NC(=O)c2cccc(Cl)c2)cc1OC	x	-0.2	14.3	97.0	2.6	x
CCOC(=O)/C(=C\C=C1/Sc2ccccc2N1CC)C(C)=O	-39.4	0.2	53.4*	116.0	1.7	39.4
COc1ccccc1OCC(=O)N1CCCCCCC1	16.8	0.2	2.8	101.0	-0.1	-16.8
Cc1ccc(CNC(=O)CSc2nc3ccsc3c(=O)n2Cc2ccccn2)cc1	28.6	0.2	3.9	93.0	5.1	-28.6
C/C=C/COC(=O)c1[nH]c2c(c1C)C(=O)CC(c1ccc(N(C)C)cc1)C2 (centres undefined)	-67.0	0.6	17.4	103.0	1.8	67.0
NC(=O)c1c(NC(=O)c2cccnc2)sc2c1CCCC2	-51.9	2.3	46.7	96.0	2.5	51.9
Cc1ccc(NC(=O)c2cc([N+](=O)[O-])ccc2N2CCCC2)cc1	-11.2	-0.4	29.9	96.0	-1.4	11.2
Cc1ccc(NC(=O)C2=CC(c3cccs3)=NS(=O)(=O)N2C)cc1	-39.3	0.1	64.3*	318.0	-2.3	39.3
O=C(Nc1ccccc1)Nc1cccc2cccnc12	-39.3	4.8	70.9*	100.0	4.3	39.3
Cc1cc(C)nc(NC(=NCCc2c[nH]c3ccccc23)NC(=O)c2ccco2)n1	-71.0	-0.1	20.0	97.0	-3.8	71.0*
CCCC1S/C(=N/N=C/c2cccs2)NC1=O (centres undefined)	9.9	0.7	14.5	101.0	1.9	-9.9
COc1ccc(OC)c(NC(=O)c2cnn(-c3ccccc3)c2C)c1	-35.0	-0.2	76.3*	100.0	0.1	35.0
COc1cc(C(=O)Nc2ccc(Cl)c(C(F)(F)F)c2)cc(OC)c1OC	-58.5	0.6	34.4	103.0	1.1	58.5
N#Cc1c(C(F)(F)F)cc(-c2ccc(Cl)c(Cl)c2)nc1SCCN1CCOCC1	-62.2	-0.3	64.9*	144.0	0.9	62.2
Cc1ccc(NC(=O)CCCNC(=O)c2ccc(Cl)cc2)c(O)c1	-11.4	2.8	60.0*	105.0	2.5	11.4
CCOc1cccc(-c2c(C(=O)N/N=C(\C)c3ccccn3)nnn2-c2nonc2N)c1	-34.4	16.3*	0.5	93.0	-4.8	34.4
Cc1ccnc(NC(=O)/C=C/c2ccccc2[N+](=O)[O-])c1	x	0.3	71.6*	x	x	x
COc1ccc(NC(=O)C2CCN(S(=O)(=O)c3ccc(OC)c(OC)c3)CC2)cc1	-5.9	-0.4	-0.5	96.0	1.1	5.9
CCOc1cc(CNC(C)C)c(Cl)cc1OCC(=O)NCCc1ccccc1	-77.5	-0.2	16.6	101.0	-8.4	77.5*
Cc1ccc(-c2sc(C(=O)NN)c(C)c2C#N)cc1	-91.6	-1.0	17.3	97.0	-0.1	91.6*
Cn1cnnc1SCC(=O)c1ccc(OC(F)F)cc1	24.2	-0.7	1.9	100.0	1.6	-24.2
C/C(Nc1ccc(C)cc1)=C(/C#N)C(N)=O	8.2	0.9	-0.6	101.0	-0.8	-8.2
Fc1ccc(Cn2nnnc2C(c2cccs2)N2CCN(C3CCCCC3)CC2)cc1 (centres undefined)	-2.4	-0.4	-0.4	91.0	-6.2	2.4
COc1ccc(N/C=C(\C#N)c2nc3ccccc3n2C)c(OC)c1	-59.5	1.0	109.3*	93.0	5.4	59.5
O=C(NCC1CC1)c1cccc2c1C(=O)c1ccc(-c3ccc(OC(F)(F)F)cc3)cc1S2(=O)=O	18.1	x	0.8	101.0	1.8	-18.1
SMILES	SR-BI DiI-HDL act	HIF activator	AHR activator	ABCB6 inh 2	FXN GAA850 act	SR-BI DiI inh
COc1ccccc1NC(=O)c1ccc(COc2ccccc2OC)o1	-34.1	-0.4	27.6	98.0	3.6	34.1
CCOc1ccc(CNS(=O)(=O)c2cc(CN3C(=O)c4cccnc4C3=O)ccc2OC)cc1	17.0	-0.6	3.7	104.0	-0.1	-17.0
COC(=O)c1cc(COC(=O)COc2ccc(C)c(C)c2)oc1C	x	-31.5	0.2	98.0	-1.9	x
CCOc1ccc(Nc2nc3cc(S(=O)(=O)CC)ccc3o2)cc1	x	0.4	63.9*	100.0	3.4	x
C=CCn1c(SCC(=O)NCC2CCCO2)nc2c([nH]c3ccccc32)c1=O (centres undefined)	10.5	-0.6	55.3*	96.0	1.8	-10.5
O=C(NC1(C(F)(F)F)C(=O)Nc2c1c(=O)[nH]c(=O)n2Cc1ccccc1)c1ccc(Cl)cc1 (centres undefined)	1.8	0.0	1.5	100.0	0.4	-1.8
